Data: publication PMC10963893 (eBioMedicine, 2024)
Values after ≈ are worked out from the molar mass of the structure shown.

Legend:
K. pneumoniae Ecl8 = assay: Broth micro-dilution MIC / dose-response growth inhibition; format: cell-based, Klebsiella pneumoniae; details: for MIC: Klebsiella pneumoniae, ECL8, read-out: K. pneumoniae Ecl8 MIC; for K. pneumoniae Ecl8 Interp.: S/R interpretation by EUCAST breakpoint, ECOFF or fold vs QC strain
K. pneumoniae NCTC 13438 = assay: as above; format: cell-based, Klebsiella pneumoniae; details: for MIC: Klebsiella pneumoniae, NCTC13438, read-out: K. pneumoniae NCTC 13438 MIC; for K. pneumoniae NCTC 13438 Interp.: S/R interpretation by EUCAST breakpoint, ECOFF or fold vs QC strain
A. baumannii NCTC 13424 = assay: as above; format: cell-based, Acinetobacter baumannii; details: for MIC: Acinetobacter baumannii, NCTC13424, read-out: A. baumannii NCTC 13424 MIC; for A. baumannii NCTC 13424 Interp.: S/R interpretation by EUCAST breakpoint, ECOFF or fold vs QC strain
[1] = test system: primary screening strains (A. baumannii NCTC 13424, K. pneumoniae NCTC 13438, K. pneumoniae Ecl8); assay: HTS / susceptibility assay with the primary screening strains; format: cell-based; details: 50 mg L^−1, positive control
How it was run: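 Broth microdilution (EUCAST method adapted to 384-well); inoculum 5 × 10^5 CFU mL−1 (OD600 0.0005); static at 37 °C in 5% CO2 for 24 h (K. pneumoniae) or 20 h (A. baumannii); compound at one concentration in duplicate, or two concentrations (1.4–68.0 μM, 0.5% DMSO) singly for one library; OD600 read; % growth inhibition normalised between apramycin 50 mg L−1 and DMSO wells; actives called at 3σ.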

Molecule | MIC (K. pneumoniae Ecl8) [mg/L] | K. pneumoniae Ecl8 Interp. (K. pneumoniae Ecl8) | MIC (K. pneumoniae NCTC 13438) [mg/L] | K. pneumoniae NCTC 13438 Interp. (K. pneumoniae NCTC 13438) | MIC (A. baumannii NCTC 13424) [mg/L] | A. baumannii NCTC 13424 Interp. (A. baumannii NCTC 13424) | growth inhibition of primary screening strains [1]
NCC[C@H](O)C(=O)N[C@@H]1C[C@H](N)[C@@H](O[C@H]2O[C@H](CN)[C@@H](O)[C@H](O)[C@H]2O)[C@H](O)[C@H]1O[C@H]1O[C@H](CO)[C@@H](O)[C@H](N)[C@H]1O [Amikacin] | 2 (≈ 3.42 µM) | S | 64 (≈ 109 µM) | R | > 512 | R | –
CN[C@@H]1[C@@H](O[C@H]2O[C@H](CO)[C@@H](N)[C@H](O)[C@H]2O)OC2C[C@@H](N)[C@@H](O[C@H]3[C@H](O)[C@@H](O)[C@H](N)C[C@@H]3N)OC2[C@@H]1O (some centres unmarked) [Apramycin] | 4 (≈ 7.41 µM) | S ^c | 4 (≈ 7.41 µM) | S ^c | 8 (≈ 14.8 µM) | S ^c | completely inhibited the growth
C[C@H]1[C@H](NC(=O)/C(=N\OC(C)(C)C(=O)O)c2csc(N)n2)C(=O)N1S(=O)(=O)O [Aztreonam] | 0.25 (≈ 0.574 µM) | S | > 512 | R | 32 (≈ 73.5 µM) | – | –
CO/N=C(\C(=O)N[C@@H]1C(=O)N2C(C(=O)[O-])=C(C[N+]3(C)CCCC3)CS[C@H]12)c1csc(N)n1 [Cefepime] | 0.12 (≈ 0.25 µM) | S | 128 (≈ 266 µM) | R | 32 (≈ 66.6 µM) | R | –
CO/N=C(\C(=O)N[C@@H]1C(=O)N2C(C(=O)O)=C(COC(C)=O)CS[C@H]12)c1csc(N)n1 [Cefotaxime] | 0.06 (≈ 0.132 µM) | S | 256 (≈ 562 µM) | R | 512 (≈ 1120 µM) | R | –
CC(C)(O/N=C(\C(=O)N[C@@H]1C(=O)N2C(C(=O)[O-])=C(C[n+]3ccccc3)CS[C@H]12)c1csc(N)n1)C(=O)O [Ceftazidime] | 0.5 (≈ 0.915 µM) | S | 512 (≈ 937 µM) | R | 64 (≈ 117 µM) | R | –
O=C(N[C@H](CO)[C@H](O)c1ccc([N+](=O)[O-])cc1)C(Cl)Cl [Chloramphenicol] | 4 (≈ 12.4 µM) | S | 32 (≈ 99 µM) | R | 64 (≈ 198 µM) | – | –
O=C(O)c1cn(C2CC2)c2cc(N3CCNCC3)c(F)cc2c1=O [Ciprofloxacin] | – | – | > 512 | – | – | R | –
C[C@@H]1O[C@@H]1P(=O)(O)O [Fosfomycin] | 64 (≈ 464 µM) | R | 16 (≈ 116 µM) | S | 64 (≈ 464 µM) | – | –
CNC(C)C1CCC(N)C(OC2C(N)CC(N)C(OC3OCC(C)(O)C(NC)C3O)C2O)O1 (centres unmarked) [Gentamicin] | 1 (≈ 2.09 µM) | S | 4 (≈ 8.38 µM) | R | > 512 | R | –
C[C@@H](O)[C@H]1C(=O)N2C(C(=O)O)=C(SCCN=CN)C[C@H]12 [Imipenem] | 0.25 (≈ 0.835 µM) | S | 128 (≈ 428 µM) | R | 128 (≈ 428 µM) | R | –
C[C@H]1COc2c(N3CCN(C)CC3)c(F)cc3c(=O)c(C(=O)O)cn1c23 [Levofloxacin] | 0.12 (≈ 0.332 µM) | S | 128 (≈ 354 µM) | R | 32 (≈ 88.6 µM) | R | –
C[C@@H](O)[C@H]1C(=O)N2C(C(=O)O)=C(S[C@@H]3CN[C@H](C(=O)N(C)C)C3)[C@H](C)[C@H]12 [Meropenem] | 0.06 (≈ 0.156 µM) | S | – | R | 64 (≈ 167 µM) | R | –
CN(C)c1ccc(O)c2c1C[C@H]1C[C@H]3[C@H](N(C)C)C(O)=C(C(N)=O)C(=O)[C@@]3(O)C(O)=C1C2=O [Minocycline] | 2 (≈ 4.37 µM) | S ^b | 4 (≈ 8.74 µM) | S ^b | 4 (≈ 8.74 µM) | S ^b | –
Cc1cc(NS(=O)(=O)c2ccc(N)cc2)no1 [Sulfamethoxazole] | 64 (≈ 253 µM) | R ^c | > 512 | R ^c | > 512 | R ^c | –
CN(C)[C@@H]1C(O)=C(C(N)=O)C(=O)[C@@]2(O)C(O)=C3C(=O)c4c(O)cccc4[C@@](C)(O)[C@H]3C[C@@H]12 [Tetracycline] | 1 (≈ 2.25 µM) | S ^b | 4 (≈ 9 µM) | S ^b | 256 (≈ 576 µM) | R ^b | –
NC[C@H]1O[C@H](O[C@H]2[C@H](O)[C@@H](O[C@H]3O[C@H](CO)[C@@H](O)[C@H](N)[C@H]3O)[C@H](N)C[C@@H]2N)[C@H](N)C[C@@H]1O [Tobramycin] | 1 (≈ 2.14 µM) | S | 32 (≈ 68.4 µM) | R | > 512 | R | –
COc1cc(Cc2cnc(N)nc2N)cc(OC)c1OC [Trimethoprim] | 4 (≈ 13.8 µM) | S | > 512 | R | 128 (≈ 441 µM) | R | –
Colistin | – | S ^b | – | S ^b | – | S ^b | –
Polymyxin B | – | S ^c | – | S ^c | – | S ^c | –
